In brackets after ≈: the same amount, converted by molar mass.
How the values were obtained:
Candida albicans [1] = test: Fungicidal activity against Candida albicans ATCC SC5314 assessed as inhibition of visible fungal growth measured after 48 hrs; type: functional
Candida albicans [2] = test: Anti-biofilm activity in Candida albicans CPCC400616 assessed as inhibition of biofilm formation incubated for 24 hrs by XTT assay; type: functional
In short: (§1)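 C. albicans CPCC400616 suspension placed in wells at 37 °C. Non-adherent cells and medium were removed at 3, 6, 18 or 24 h and wells washed with PBS. Compounds were added at a range of concentrations in fresh RPMI 1640 and incubated a further 24 h at 37 °C. Biofilm metabolic activity was read by XTT reduction.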

Candida albicans [3] = test: Anti-biofilm activity in Candida albicans CPCC400616 assessed as inhibition of biofilm formation incubated for 6 hrs by XTT assay; type: functional; in short: as §1
Candida albicans [4] = test: Anti-biofilm activity in Candida albicans CPCC400616 assessed as inhibition of biofilm formation incubated for 3 hrs by XTT assay; type: functional; in short: as §1
Candida albicans [5] = test: Antifungal activity against Candida albicans ATCC SC5314 assessed as fungal growth inhibition by CLSI protocol based method; type: functional
Candida albicans [6] = test: Antifungal activity against Candida albicans CPCC400616 assessed as fungal growth inhibition by CLSI protocol based method; type: functional
Candida tropicalis = test: Antifungal activity against Candida tropicalis CGMCC 2.3739 assessed as fungal growth inhibition by CLSI protocol based method; type: functional
Cryptococcus neoformans = test: Antifungal activity against Cryptococcus neoformans CGMCC2.3161 assessed as fungal growth inhibition by CLSI protocol based method; type: functional
Candida parapsilosis = test: Antifungal activity against Candida parapsilosis GIM2.190 assessed as fungal growth inhibition by CLSI protocol based method; type: functional; details: Lodderomyces parapsilosis
Nakaseomyces glabratus = test: Antifungal activity against Candida glabrata assessed as fungal growth inhibition by CLSI protocol based method; type: functional
Pichia kudriavzevii = test: Antifungal activity against Candida krusei GIM2.1 assessed as fungal growth inhibition by CLSI protocol based method; type: functional
[7] = target: T1, Lanosterol 14-alpha demethylase (Candida albicans (strain SC5314 / ATCC MYA-2876) (Yeast), UniProt P10613); test: Inhibition of CYP51 in Candida albicans assessed as lanosterol level at 0.015 ug/ml measured after 18 hrs by GC-MS analysis relative to control; parameters: scale not given: the % may be the effect or the level left; details: at 0.015 µg/mL
[8] = target: T1, Lanosterol 14-alpha demethylase; test: Inhibition of CYP51 in Candida albicans assessed as Ergosterol level at 0.015 ug/ml measured after 18 hrs by GC-MS analysis (reference value: 96.93 %); parameters: scale not given: the % may be the effect or the level left; details: at 0.015 µg/mL
[9] = target: T1, Lanosterol 14-alpha demethylase; test: Inhibition of CYP51 in Candida albicans assessed as Eburicol level at 0.015 ug/ml measured after 18 hrs by GC-MS analysis relative to control; parameters: scale not given: the % may be the effect or the level left; details: at 0.015 µg/mL
[10] = target: T1, Lanosterol 14-alpha demethylase; test: Inhibition of CYP51 in Candida albicans assessed as 14alpha-methylfecosterol level at 0.015 ug/ml measured after 18 hrs by GC-MS analysis relative to control; parameters: scale not given: the % may be the effect or the level left; details: at 0.015 µg/mL
[11] = target: T1, Lanosterol 14-alpha demethylase; test: Inhibition of CYP51 in Candida albicans assessed as other sterols level at 0.015 ug/ml measured after 18 hrs by GC-MS analysis relative to control; parameters: scale not given: the % may be the effect or the level left; details: at 0.015 µg/mL
THLE-2 = test: Cytotoxicity against human THLE-2 cells assessed as reduction in cell viability measured after 96 hrs by MTT assay; type: ADME, cell-based; details: THLE-2, 96 h
A549 = test: Cytotoxicity against human A549 cells assessed as reduction in cell viability measured after 96 hrs by MTT assay; type: ADME, cell-based; details: A549, 96 h
MCF7 = test: Cytotoxicity against human MCF7 cells assessed as reduction in cell viability measured after 96 hrs by MTT assay; type: ADME, cell-based; details: MCF7, 96 h
[12] = Metabolic stability in human plasma assessed as parent compound remaining after 60 mins by LC-MS/MS analysis; type: ADME, cell-free; details: read-out: Stability
[13] = Metabolic stability in human plasma assessed as parent compound remaining after 120 mins by LC-MS/MS analysis; type: ADME, cell-free; details: read-out: Stability
[14] = Metabolic stability in human plasma assessed as half life after 60 mins by LC-MS/MS analysis; type: ADME, cell-free
Candida albicans [15] = test: Anti-biofilm activity in Candida albicans CPCC400616 assessed as inhibition of biofilm formation measured up to 24 hrs by XTT assay; type: functional, organism-based; details: time hrs <=24
In short: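 C. albicans CPCC400616 suspension allowed to adhere in 96-well plates at 37 °C; non-adherent cells and medium removed after 3, 6, 18 or 24 h. Wells washed with PBS, compounds added at graded concentrations in fresh RPMI 1640, then incubated a further 24 h at 37 °C. Biofilm quantified semiquantitatively by XTT reduction. SMIC50 is the concentration inhibiting biofilm metabolic activity by 50%.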

Candida albicans [16] = test: Fungicidal activity in Candida albicans CPCC400616 assessed as reduction in viable colony formation measured within 16 hrs by time kill assay; type: functional; details: time hrs <16
In short: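 Diluted samples were plated on PDA and incubated 24 h at 35 °C. CFU were counted and log10 CFU/mL was plotted against time. Detection limit was 100 CFU/mL. Run in triplicate.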

Candida albicans [17] = test: Fungicidal activity in Candida albicans CPCC400616 assessed as reduction in viable colony formation measured after 24 hrs by time kill assay; type: functional, organism-based
Candida albicans [18] = test: Antifungal activity against fluconazole-resistant Candida albicans 901 assessed as fungal growth inhibition by CLSI protocol based method
Candida albicans [19] = test: Antifungal activity against fluconazole-resistant Candida albicans 904 assessed as fungal growth inhibition by CLSI protocol based method
Candida albicans [20] = test: Antifungal activity against fluconazole-resistant Candida albicans 632 assessed as fungal growth inhibition by CLSI protocol based method
Candida albicans [21] = test: Antifungal activity against fluconazole-resistant Candida albicans 100 assessed as fungal growth inhibition by CLSI protocol based method
Candida albicans [22] = test: Antifungal activity against fluconazole-resistant Candida albicans 103 assessed as fungal growth inhibition by CLSI protocol based method
Candida albicans [23] = test: Antifungal activity against fluconazole-resistant Candida albicans 311 assessed as fungal growth inhibition by CLSI protocol based method
CYP2C9 = CYP2C9 (Homo sapiens, UniProt P11712); test: Inhibition of CYP2C9 in human liver Microsome using diclofenac as substrate preincubated for 10 mins followed by NADPH addition and further incubated for 10 mins as substrate by LC-MS/MS analysis relative to control; details: liver microsomes, probe diclofenac
CYP2D6 = CYP2D6 (Homo sapiens, UniProt P10635); test: Inhibition of CYP2D6 in human liver Microsome using dextromethorphan as substrate preincubated for 10 mins followed by NADPH addition and further incubated for 10 mins as substrate by LC-MS/MS analysis relative to control; details: liver microsomes, probe dextromethorphan
Candida albicans [24] = test: Anti-biofilm activity in Candida albicans CPCC400616 assessed as inhibition of biofilm formation incubated for 18 hrs by XTT assay; type: functional; in short: as §1

T1 sequence (P10613 whole entry): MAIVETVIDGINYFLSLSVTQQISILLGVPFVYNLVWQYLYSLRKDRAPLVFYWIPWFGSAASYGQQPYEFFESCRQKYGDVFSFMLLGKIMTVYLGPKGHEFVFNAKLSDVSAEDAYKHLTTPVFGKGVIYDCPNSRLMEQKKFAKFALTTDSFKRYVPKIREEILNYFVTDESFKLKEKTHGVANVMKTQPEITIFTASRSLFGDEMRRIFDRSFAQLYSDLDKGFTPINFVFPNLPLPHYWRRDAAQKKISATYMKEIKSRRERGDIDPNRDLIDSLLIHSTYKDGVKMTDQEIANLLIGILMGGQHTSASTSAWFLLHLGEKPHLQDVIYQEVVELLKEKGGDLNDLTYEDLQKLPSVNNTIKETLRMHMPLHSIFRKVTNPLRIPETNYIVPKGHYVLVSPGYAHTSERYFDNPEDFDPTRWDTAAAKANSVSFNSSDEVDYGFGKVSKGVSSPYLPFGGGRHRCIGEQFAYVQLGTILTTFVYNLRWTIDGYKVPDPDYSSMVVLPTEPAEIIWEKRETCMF
Chain of CYP2D6 (P10635 whole entry): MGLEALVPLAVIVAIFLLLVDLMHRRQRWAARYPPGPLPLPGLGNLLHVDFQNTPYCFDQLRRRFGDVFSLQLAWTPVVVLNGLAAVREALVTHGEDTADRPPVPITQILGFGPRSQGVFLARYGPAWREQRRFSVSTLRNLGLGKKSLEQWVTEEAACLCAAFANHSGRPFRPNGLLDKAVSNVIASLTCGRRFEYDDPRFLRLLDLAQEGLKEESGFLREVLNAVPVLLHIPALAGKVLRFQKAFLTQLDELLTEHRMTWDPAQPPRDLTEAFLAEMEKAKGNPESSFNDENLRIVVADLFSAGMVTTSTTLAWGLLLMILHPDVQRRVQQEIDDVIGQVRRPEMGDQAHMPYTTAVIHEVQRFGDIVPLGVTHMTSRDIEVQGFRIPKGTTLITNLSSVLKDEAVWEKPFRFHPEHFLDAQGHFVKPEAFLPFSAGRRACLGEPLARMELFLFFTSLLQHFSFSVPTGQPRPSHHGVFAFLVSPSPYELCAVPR
Chain of CYP2C9 (P11712 whole entry): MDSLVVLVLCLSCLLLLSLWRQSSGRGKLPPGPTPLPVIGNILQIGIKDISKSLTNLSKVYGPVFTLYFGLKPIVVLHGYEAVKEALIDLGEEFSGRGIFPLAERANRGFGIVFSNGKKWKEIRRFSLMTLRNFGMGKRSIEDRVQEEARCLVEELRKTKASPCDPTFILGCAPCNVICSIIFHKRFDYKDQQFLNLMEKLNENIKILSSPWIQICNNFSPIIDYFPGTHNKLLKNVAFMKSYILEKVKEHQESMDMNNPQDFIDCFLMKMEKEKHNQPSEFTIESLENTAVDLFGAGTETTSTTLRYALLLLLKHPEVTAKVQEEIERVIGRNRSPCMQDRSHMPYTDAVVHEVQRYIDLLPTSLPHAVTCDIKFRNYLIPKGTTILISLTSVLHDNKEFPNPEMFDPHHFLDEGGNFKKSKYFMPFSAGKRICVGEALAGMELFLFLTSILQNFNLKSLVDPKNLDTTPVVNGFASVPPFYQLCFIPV

SMILES | MFC (Candida albicans [1]) | MBIC50 (Candida albicans [2]) | MBIC50 (Candida albicans [3]) | MBIC50 (Candida albicans [4]) | MIC (Candida albicans [5]) | MIC (Candida albicans [6]) | MIC (Candida tropicalis) | MIC (Cryptococcus neoformans) | MIC (Candida parapsilosis) | MIC (Nakaseomyces glabratus) | MIC (Pichia kudriavzevii) | IC50 (THLE-2) | IC50 (A549) | IC50 (MCF7) | further results
Cc1ccc(C(=O)C(Cn2ccnc2)NC(=O)c2ccc(-c3ccc(Cl)cc3)s2)cc1 (stereo not drawn) | 0.125 µg/mL (≈ 0.278 µM) | >64 µg/mL | 8 µg/mL | 1 µg/mL | < 0.03 µg/mL | < 0.03 µg/mL | < 0.03 µg/mL | 0.5 µg/mL (≈ 1.11 µM) | 0.5 µg/mL (≈ 1.11 µM) | 0.25 µg/mL (≈ 0.556 µM) | 1 µg/mL (≈ 2.22 µM) | 16.1 µM | 19.1 µM | > 30 µM | Activity [7]: 42.91%; Activity [8]: 5.06%; Activity [9]: 31.02%; Activity [10]: 3.2%; Activity [11]: 8.64%; remaining at 1 h [12]: 93.1%; remaining at 2 h [13]: 89.5%; half-life [14]: > 4.8 h; Activity (Candida albicans [15]): Dose-Dependent Effect; Activity (Candida albicans [16]): 2 log10CFU/ml; Activity (Candida albicans [17]): Dose-Dependent Effect; MIC (Candida albicans [18]): 1 µg/mL (≈ 2.22 µM); MIC (Candida albicans [19]): 0.25 µg/mL (≈ 0.556 µM); MIC (Candida albicans [20]): 1 µg/mL (≈ 2.22 µM); MIC (Candida albicans [21]): 0.5 µg/mL (≈ 1.11 µM); MIC (Candida albicans [22]): 1 µg/mL (≈ 2.22 µM); MIC (Candida albicans [23]): 1 µg/mL (≈ 2.22 µM)
Nc1ccc(S(=O)(=O)Nc2ccnn2-c2ccccc2)cc1 [SULFAPHENAZOLE] | – | – | – | – | – | – | – | – | – | – | – | – | – | – | inhibition at 10 min (CYP2C9): 84.5%
C=C[C@H]1C[N@@]2CC[C@H]1C[C@@H]2[C@@H](O)c1ccnc2ccc(OC)cc12 [QUINIDINE] | – | – | – | – | – | – | – | – | – | – | – | – | – | – | inhibition at 10 min (CYP2D6): 96.2%
CCC(C)n1ncn(-c2ccc(N3CCN(c4ccc(OCC5COC(Cn6cncn6)(c6ccc(Cl)cc6Cl)O5)cc4)CC3)cc2)c1=O (stereo not drawn) [ITRACONAZOLE] | 16 µg/mL (≈ 22.7 µM) | >64 µg/mL | 32 µg/mL | 16 µg/mL | 0.03 µg/mL (≈ 0.0425 µM) | 0.03 µg/mL (≈ 0.0425 µM) | 0.03 µg/mL (≈ 0.0425 µM) | 0.125 µg/mL (≈ 0.177 µM) | 0.125 µg/mL (≈ 0.177 µM) | 0.125 µg/mL (≈ 0.177 µM) | 0.125 µg/mL (≈ 0.177 µM) | > 30 µM | > 30 µM | > 30 µM | MBIC50 (Candida albicans [24]): >64 µg/mL

— ChEMBL document CHEMBL4828738, “Design, synthesis and evaluation of novel 5-phenylthiophene derivatives as potent fungicidal of Candida albicans and antifungal reagents of fluconazole-resistant fungi” (Eur J Med Chem, 2021)
